“Also recorded” adds a separate entry of the source. Read-outs that look alike come from different tables or passages of the source. Marks after values point to notes of the source that are not given here.
What was measured:
[1] = cited from earlier work
MIC‐1 [2] = details: patients with solid tumors/MM and AML; cited from earlier work
[3] = monoprotic carboxylic acid; cited from earlier work
[4] = system: T, B, and natural killer lymphocytes in peripheral blood; test: Immunophenotyping of whole blood; type: in vivo, human; details: periods 1 and 4; absolute counts and percentages
Outline: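 Healthy adults took single 60-mg oral doses of the test compound. Whole blood (K2EDTA) was drawn at screening, predose on day 1 of periods 1 and 4, and on day 5 (96 h postdose). A validated GLP flow cytometry method gave absolute counts and percentages of peripheral T, B and NK lymphocytes.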

[5] = cited from earlier work; remark: listed apart in the source
[6] = Safety: treatment-emergent adverse events; type: in vivo, human
[7] = cited from earlier work; remark: listed apart in the source
MIC‐1 [8] = test: Serum MIC-1 pharmacodynamics; type: in vivo, human; details: for P, baseline predose MIC‐1 concentration / MIC‐1 %CFBC24 (percent change from predose concentration at 24 hours) / MIC‐1 %CFBCmax (percent change from predose concentration at Cmax) / MIC‐1 AUC0‐24 / MIC‐1 AUC0‐inf / MIC‐1 AUC0‐t / MIC‐1 C24 / MIC‐1 FoldC24 (C24/P): serum, mean (%CV)
[9] = type: in vivo, human; details: for exposure in UGT1A1*28 heterozygous poor metabolizers (6/7 TA repeats) vs WT (6/6 TA repeats): Treatment A, n = 16 vs n = 12; for C24: mean (%CV)
[10] = cynomolgus macaques; cited from earlier work
[11] = physiologically based PK modeling; cited from earlier work
[12] = Urine excretion of navtemadlin and M1; type: in vivo, human
[13] = single 60-mg doses, healthy subjects
[14] = Treatment A: 60 mg new tablet fasted
[15] = Treatment B: 60 mg new tablet fed
[16] = Treatment C: 60 mg old tablet fasted
[17] = period 1 (old tablet fasted), 0-48 h urine

For `CC(C)[C@@H](CS(=O)(=O)C(C)C)N1C(=O)[C@@](C)(CC(=O)O)C[C@H](c2cccc(Cl)c2)[C@H]1c1ccc(Cl)cc1` [Navtemadlin], the “protein‐bound” value [1] is given as 97.5%, the “effect on serum PD marker MIC‐1” value (MIC‐1 [2]) is given as “dose‐ and plasma concentration–dependent increases” and the pKa [3] is given as 4.35. The “lymphocyte subsets and monocytes, postdose (96 hours) vs predose” value [4] was “did not differ”, the “dose dependence of exposure” value ([5]; dose range of 15 mg to 480 mg) was “linear” and the “apparent oral central volume of distribution” value ([5]; patients with solid tumors) was 62.9 L. The “All TEAEs: Number of Subjects with TEAE” value ([6]; Treatment A (Combined): new tablet fasted) was 5, the “All TEAEs: Number of Subjects with TEAE” value ([6]; Treatment B: new tablet fed) was 2 and the “All TEAEs: Number of Subjects with TEAE” value ([6]; Treatment C: old tablet fasted (period 1)) was “Nine”. For the same compound, the “incidence of constipation (TEAE)” value ([6]; occurred only with treatment C (old tablet, fasted)) was 13%, the “incidence of headache (TEAE)” value ([6]; occurred with all treatments A, B, and C) was 10% and the “TEAE related to navtemadlin” value ([6]; reported once, treatment B (new tablet fed)) was “Headache”. For the same compound, the “discontinuations due to adverse events” value [6, 13] was “without any discontinuations; also recorded: no subject discontinued due to an AE”, the “serious adverse events or deaths” value [6, 13] was “No serious adverse events or deaths occurred; also recorded: No deaths or serious AEs occurred” and the “severity of adverse events” value [6, 13] was “mild”. The “solubility, pH dependence” value [7] was “increases with increasing pH”, the “pharmacodynamic half‐life of MIC‐1 serum elevations” value (MIC‐1 [8]; 60‐mg dose, healthy subjects) was greater than 20 h and the “correlation navtemadlin AUC0‐t vs MIC‐1 AUC0‐t, intercept” value (MIC‐1 [8]; Treatment A, AUC in nM • h) was 1.97. For the same compound, the “correlation navtemadlin AUC0‐t vs MIC‐1 AUC0‐t, slope” value (MIC‐1 [8]; Treatment A, AUC in nM • h) was 0.0006, the “P, baseline predose MIC‐1 concentration” value (MIC‐1 [8]; Treatment A: 60 mg new tablet fasted (periods 2-4)) was 170 (119.8); 60 pg/mL and the “MIC‐1 %CFBC24 (percent change from predose concentration at 24 hours)” value (MIC‐1 [8]; [14]) was 2297 (101); 60%. For the same compound, the “MIC‐1 %CFBCmax (percent change from predose concentration at Cmax)” value (MIC‐1 [8]; [14]) was 3759 (103.5); 60%, the “MIC‐1 AUC0‐24” value (MIC‐1 [8]; [14]) was 32743 (49.4); 60 pg • h/mL and the “MIC‐1 AUC0‐inf” value (MIC‐1 [8]; [14]) was 96215 (51.9); 31 pg • h/mL. The “MIC‐1 AUC0‐t” value (MIC‐1 [8]; [14]) was 89409 (48.7); 60 pg • h/mL, the “MIC‐1 C24” value (MIC‐1 [8]; [14]) was 1318 (50.5); 60 pg/mL and the “MIC‐1 FoldC24 (C24/P)” value (MIC‐1 [8]; [14]) was 24.0 (96.8); 60. The “P, baseline predose MIC‐1 concentration” value (MIC‐1 [8]; Treatment B: 60 mg new tablet fed (periods 2-4)) was 214 (133.2); 30 pg/mL, the “MIC‐1 %CFBC24 (percent change from predose concentration at 24 hours)” value (MIC‐1 [8]; [15]) was 1778 (115.5); 30% and the “MIC‐1 %CFBCmax (percent change from predose concentration at Cmax)” value (MIC‐1 [8]; [15]) was 2684 (115.7); 30%. For the same compound, the “MIC‐1 AUC0‐24” value (MIC‐1 [8]; [15]) was 29820 (52.7); 30 pg • h/mL, the “MIC‐1 AUC0‐inf” value (MIC‐1 [8]; [15]) was 67607 (35.1); 16 pg • h/mL and the “MIC‐1 AUC0‐t” value (MIC‐1 [8]; [15]) was 81332 (54.2); 30 pg • h/mL. The “MIC‐1 C24” value (MIC‐1 [8]; [15]) was 1209 (47.7); 30 pg/mL, the “MIC‐1 FoldC24 (C24/P)” value (MIC‐1 [8]; [15]) was 18.8 (109.4); 30 and the “P, baseline predose MIC‐1 concentration” value (MIC‐1 [8]; Treatment C: 60 mg old tablet fasted (period 1)) was 505 (41); 30 pg/mL. For the same compound, the “MIC‐1 %CFBC24 (percent change from predose concentration at 24 hours)” value (MIC‐1 [8]; [16]) was 139 (61.8); 30%, the “MIC‐1 %CFBCmax (percent change from predose concentration at Cmax)” value (MIC‐1 [8]; [16]) was 393 (62.5); 30% and the “MIC‐1 AUC0‐24” value (MIC‐1 [8]; [16]) was 34365 (53.4); 30 pg • h/mL. For the same compound, the “MIC‐1 AUC0‐inf” value (MIC‐1 [8]; [16]) was 110915 (30.5); 4 pg • h/mL, the “MIC‐1 AUC0‐t” value (MIC‐1 [8]; [16]) was 91175 (38.5); 30 pg • h/mL and the “MIC‐1 C24” value (MIC‐1 [8]; [16]) was 1144 (38.4); 30 pg/mL. For the same compound, the “MIC‐1 FoldC24 (C24/P)” value (MIC‐1 [8]; [16]) was 2.39 (36); 30, the “delay of tmax after a meal” value ([9]; B vs A: new tablet fed vs fasted) was 1 h and the “exposure in UGT1A1*28 heterozygous poor metabolizers (6/7 TA repeats) vs WT (6/6 TA repeats)” value [9] was “slightly lower”. For the same compound, the “exposure in UGT1A1*28 heterozygous poor metabolizers (6/7 TA repeats) vs WT (6/6 TA repeats)” value ([9]; listed as navtemadlin) was “generally comparable”, the “time of second peak after dosing (enterohepatic recirculation)” value ([9]; all 3 treatments) was “around 10 hours” and the tmax ([9]; human, plasma, oral, 60 mg) was 2.01 h. The “PK in H. pylori–positive vs H. pylori–negative subjects” value ([9]; n = 12 positive vs n = 18 negative) was “not markedly different; also recorded: not markedly affected”, the “decrease in extent of exposure (AUC0‐24, AUC0‐t, AUC0‐inf) with a high‐fat meal” value ([9]; new tablet fed vs fasted) was 12% to 18% and the “intersubject variability, AUC0‐24 %CV” value ([9]; new tablet, fasted) was 55%. For the same compound, the “intersubject variability, Cmax %CV” value ([9]; new tablet, fasted) was 66%, the “difference in median tmax between fed and fasted conditions, significance” value ([9]; new tablet, Wilcoxon signed-rank, alpha level of 0.1) was “statistically significant” and the C24 ([9]; plasma, Treatment A: 60-mg new tablet, fasted) was 37.4 (83.9); 60 ng/mL. The C24 ([9]; plasma, Treatment B: 60-mg new tablet, fed (high-fat meal)) was 29.3 (83.3); 30 ng/mL, the C24 ([9]; plasma, Treatment C: 60-mg old tablet, fasted) was 29.3 (83.6); 30 ng/mL and the “intrasubject variability of PK parameters” value ([9]; reference formulation: new tablet, fasted) was less than 30%. For the same compound, the “tmax, difference of medians (90%CI)” value ([9]; test-reference: B (new tablet fed) minus A (new tablet fasted)) was 0.5 (0.004‐0.9) ^e , ^f h, the “tmax, difference of medians (90%CI)” value ([9]; test-reference: C (old tablet fasted) minus A (new tablet fasted)) was 0.1 (–0.3 to 0.6) ^e , ^f h and the urinary excretion route [10] was “minor excretion route”. For the same compound, the fraction absorbed [11] was roughly 100%, the “mean amount excreted in urine” value [12, 17] was 12.1 µg and the “mean fraction of dose excreted in urine” value [12, 17] was 0.02%. The urine excretion ([12]; single 60-mg dose, healthy subjects) was “negligible”.
